Measured values of several laboratories.
Compare with care: the assays were run in different laboratories. pIC50: −log10 of the molar value.

| SMILES | target or system | test | system | conditions | endpoint | result |
| --- | --- | --- | --- | --- | --- | --- |
| Cc1ncc2n1-c1ccc(Cl)cc1C(c1ccccc1F)=NC2 | – | metabolic stability | human, hepatocytes | 1 µM, 4 h | compound remaining | 26% |
| C#Cc1ccc2c(c1)C(c1ccccc1F)=N[C@@H](C)c1c(C(=O)OCC(F)(F)F)ncn1-2 | – | metabolic stability | human, liver microsomes | 10 min | compound remaining | < 5% |
| Cc1nc(C(=O)N2CCC[C@H]2C(=O)N[C@@H](CCC2CCCCC2)C(=O)N[C@@H](CC(C)C)C(=O)NC(C)(C)C(=O)N[C@@H](CC(C)C)C(=O)N(C)[C@@H](CC(C)C)C(=O)NC(C)(C)C(=O)NC(C)(C)C(=O)NCCC(=O)NC2(CN(C)C)CCC2)co1 | L6 | cell growth or viability, resazurin | – | 68 h | pIC50 | < 5.07 |
| COc1cc([C@@H]2c3cc4c(cc3[C@H](O)[C@H]3COC(=O)[C@H]23)OCO4)cc(OC)c1OC | L6 | cell growth or viability, resazurin | – | 72 h | pIC50 | 6.77 |
| Cc1ncc2n1-c1ccc(Cl)cc1C(c1ccccc1F)=NC2 | – | metabolic stability | human, liver microsomes | 1 µM, 30 min | compound remaining | < 7% |
| O=c1ccc2cc(O)c(OCCCCCn3ccnc3)cc2o1 | HepG2.2.15 | cell growth or viability, MTT | – | 9 days | CC50 | 140 µM |
| COc1cc([C@@H]2c3cc4c(cc3[C@H](O)[C@H]3COC(=O)[C@H]23)OCO4)cc(OC)c1OC | L6 | cell growth or viability, resazurin | – | 70 h | pIC50 | 7.30 |
| N=c1c2c(-c3ccccc3)c(-c3ccccc3)n(Cc3ccccc3)c2ncn1[C@H]1CC[C@H](O)CC1 | – | metabolic stability | human, hepatocytes | 1 µM, 4 h | compound remaining | 86% |
| Cc1nccn1CCCCOc1cc2oc(=O)ccc2cc1O | HepG2.2.15 | cell growth or viability, MTT | – | 9 days | CC50 | > 648 µM |
| CCOC(=O)c1ncn2c1[C@H](C)N=C(c1ccccc1F)c1cc(C3CC3)ccc1-2 | – | metabolic stability | human, liver microsomes | 20 min | compound remaining | < 5% |
